Measured values reported in article PMC11483317 (Heliyon, 2024).
Entries after “also recorded” stand apart in the source; their conditions may differ. Blank lines part the entries; values can stand above or below the compound they belong to.

Tests used:
[1] = test system: brain capillary endothelial cells and astrocytes; details: cited from earlier work; for % of initial radioactivity in the abluminal medium: same bovine BBB model
brain DHA = details: normal adult mice, dietary; cited from earlier work
brain = details: 20-days-old rats, tail vein perfusion 30 s; cited from earlier work
hBLECs [2] = experiment: Passage / apparent permeability across hBLEC monolayer; format: in vitro ADME, human
Summary of the method: (§1)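 Test lipid at 1 or 10 µM in 500 µL Ringer–HEPES (pH 7.4) on the luminal side of hBLEC/pericyte co-culture inserts. Inserts moved to fresh 1.5 mL buffer wells at 30, 60, 120 and 180 min. Media lipids extracted by Bligh–Dyer and quantified by C18 LC-MS. %/min = quantity crossed ÷ initial luminal quantity ÷ time. Papp calculated per an earlier method. Mean ± SD, n = 3.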

[3] = as above; format: in vitro ADME, human; details: human, pH 7.4, apparent coefficient permeability (Papp), 10 μM, 180 min after transport across hBLECs
Summary of the method: as §1

[4] = test system: hBLECs of the human BBB model; experiment: Toxicity assessment: hBLEC monolayer tightness by Lucifer yellow permeability; format: cell-based
Summary of the method: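 Integrity check run alongside transport, on PET inserts in Ringer–HEPES (pH 7.4, 37 °C). Lucifer yellow added luminally with test lipid (1 and 10 µM) or 1% DMSO as toxicity control. Abluminal sampled at 30–180 min, luminal at 180 min. Fluorescence read at ex 490/em 525 nm. Permeability divided by 1.12 cm² insert area gives Pe (cm/min), compared with untreated cells. Mean ± SD, n = 3.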

hBLECs [5] = experiment: Intracellular accumulation in hBLECs, LC-MS; format: in vitro ADME, human; details: 180 min after incubation
Summary of the method: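 Human BBB model: cord-blood CD34+-derived endothelial cells on PET inserts, co-cultured ≥6 days with brain pericytes (37 °C, 5% CO2) to give hBLECs. Test lipid at 1 or 10 µM in 500 µL Ringer–HEPES (pH 7.4), luminal side, for 180 min. Cell lipids extracted by Folch method, quantified by C18 LC-MS, and expressed as % of initial concentration. Triplicates.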

Compound: CC/C=C\C/C=C\C/C=C\C/C=C\C/C=C\C/C=C\CCC(=O)OC(COC(C)=O)COP(=O)([O-])OCC[N+](C)(C)C (stereo not drawn) [AceDoPC, 1-acetyl,2-docosahexaenoyl-glycerophosphocholine]
- % of initial radioactivity in the abluminal medium [1]: 7.5%

- percentage of passage per min (lipids recovered in abluminal medium) (hBLECs [2]; 10 μM, 30 min post-incubation): 0.54%
- percentage of passage per min (lipids recovered in abluminal medium) (hBLECs [2]; 10 μM, 120 min post-incubation): 0.40%
- apparent coefficient permeability (Papp) (hBLECs [2]; 10 μM, 180 min after transport across hBLECs): 26.04 ×10⁻⁶ cm/s
- percentage of passage per minute (constant) (hBLECs [2]; constant over the 180 min transport): around 0.5 % per minute
- Papp at 180 min, 10 μM [3]: 26 ×10⁻⁶ cm/s
- intracellular accumulation in hBLECs (hBLECs [5]; 10 μM): 3.11 ± 1.24%
Compound: CC/C=C\C/C=C\C/C=C\C/C=C\C/C=C\C/C=C\CCC(=O)O [DHA, Docosahexaenoic acid]
- increase of levels of brain DHA (brain DHA): did not significantly increase
- % of initial radioactivity in abluminal medium ([1]; 5 μM, incubation 240 min): 5%
- % of initial radioactivity in the abluminal medium [1]: 4.5%
- recovered in the brain, % of injected radioactivity (brain): 0.3–0.4%
- toxicity towards hBLECs (from LY permeability) ([4]; 10 μM): absence of toxicity
- intracellular accumulation in hBLECs (hBLECs [5]; 1 μM): lower than the limit of detection; also recorded: under the limit of quantification

Compound: CC/C=C\C/C=C\C/C=C\C/C=C\C/C=C\C/C=C\CCC(=O)O[C@H](COC(=O)CCCCCCCCCCCCCCC)COP(=O)([O-])OCC[N+](C)(C)C [PC-DHA, 1-palmitoyl,2-docosahexaenoyl-sn-glycero-3-phosphatidylcholine]
- % of initial radioactivity in the abluminal medium [1]: 4%

Compound: Lucifer Yellow
- BBB permeability to Lucifer yellow (control permeability) ([4]; control cells, absence of test lipids, 180 min): 0.55 ± 0.06 x 10^−3 cm min^−1
